ChEMBL document CHEMBL1137710, “Synthesis and in vitro antitumor activity of new quinoxaline derivatives” (2009)

How the values were obtained:
Type in all cases: functional
[1] = tested on: MOLT-4; experiment: Growth inhibition of human MOLT4 cells after 48 hrs by sulforhodamine B assay; conditions: MOLT-4, 48 h; for TGI: read-out: pTGI (converted)
Method in brief: (§1)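 NCI 60-human-tumor-cell-line panel, with compounds tested over a 5-log dose range. Values are taken from dose-response curves as log10 molar concentrations: GI50 is 50% net growth inhibition, TGI is total growth inhibition, and LC50 is 50% net cell death.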

[2] = tested on: MDA-N; experiment: Growth inhibition of human MDA-N cells after 48 hrs by sulforhodamine B assay; conditions: for CC50: read-out: pLC50 (the source's name) (converted); for TGI: read-out: pTGI (converted)
[3] = tested on: HCC 2998; experiment: Growth inhibition of human HCC2998 cells after 48 hrs by sulforhodamine B assay; conditions: HCC 2998, 48 h; for TGI: read-out: pTGI (converted); method in brief: as §1

Structure (SMILES) | GI50 [1] | LC50 [1] | TGI [1] | GI50 [2] | CC50 [2] | TGI [2] | GI50 [3] | LC50 (50% net cell kill) [3] | TGI [3]
Nc1cc(N)c2nc(-c3ccccc3)c(Oc3ccc(F)cc3)nc2c1 | 6.61 µM | > 100 µM | > 100 µM | – | – | – | – | – | –
Nc1cc(N)c2nc(-c3ccccc3)c(Sc3ccc(Cl)c(Cl)c3)nc2c1 | 4.07 µM | > 100 µM | > 100 µM | – | – | – | – | – | –
Nc1cc(N)c2nc(-c3ccccc3)c(NCc3ccc(Cl)c(Cl)c3)nc2c1 | 2.09 µM | > 100 µM | > 100 µM | – | – | – | – | – | –
COc1cc(CNc2nc3cc(N)cc(N)c3nc2-c2ccccc2)cc(OC)c1OC | 12.3 µM | > 50.1 µM | > 50.1 µM | – | – | – | – | – | –
COc1ccc(Oc2nc3cc(N)cc(N)c3nc2-c2ccccc2)cc1 | 5.37 µM | > 100 µM | 93.3 µM | 35.5 µM | > 100 µM | > 100 µM | – | – | –
Nc1cc(N)c2nc(-c3ccccc3)c(Sc3ccc(F)cc3)nc2c1 | > 100 µM | > 100 µM | > 100 µM | – | – | – | – | – | –
COc1ccc(CNc2nc3cc(N)cc(N)c3nc2-c2ccccc2)cc1 | – | – | – | 14.1 µM | 53.7 µM | 27.5 µM | 21.9 µM | > 100 µM | 51.3 µM
Nc1cc(N)c2nc(-c3ccccc3)c(Oc3ccc(Cl)c(Cl)c3)nc2c1 | 6.31 µM | > 100 µM | > 100 µM | – | – | – | – | – | –
Nc1cc(N)c2nc(-c3ccccc3)c(NCc3ccc(F)cc3)nc2c1 | > 100 µM | > 100 µM | > 100 µM | – | – | – | – | – | –
COc1ccc(CNc2nc3cc(N)cc(N)c3nc2-c2ccccc2)cc1OC | 3.47 µM | > 100 µM | > 100 µM | – | – | – | 22.9 µM | > 100 µM | 56.2 µM
COc1ccc(Sc2nc3cc(N)cc(N)c3nc2-c2ccccc2)cc1 | 4.17 µM | > 100 µM | > 100 µM | – | – | – | – | – | –
COc1cc(CNc2nc3cc(N)cc(N)c3nc2-c2ccccc2)cc(OC)c1 | 3.02 µM | > 100 µM | > 100 µM | 2.34 µM | > 100 µM | 5.25 µM | – | – | –
COc1cc(OC)cc(Oc2nc3cc(N)cc(N)c3nc2-c2ccccc2)c1 | – | – | – | – | – | – | 2.51 µM | – | 13.8 µM
